From ChEMBL document CHEMBL1122798, “Trypanocidal 1,3-arylene diketone bis(guanylhydrazone)s. Structure-activity relationships among substituted and heterocyclic analogues” (1984) come the findings set out here.

Common to all, as to assay type: functional
Assay [1] deals with Mus musculus. Description: Compound was tested for Trypanocidal Activity in mice at 10 mg/kg; 10/10.
The subject of assay [2] is Mus musculus. Nature of the assay: Compound was tested for Trypanocidal Activity in mice at 60 mg/kg; 0/5.
Assay [3] concerns Mus musculus. Nature of the assay: Compound was tested for Trypanocidal Activity in mice at 15 mg/kg; 9/10.
Assay [4] concerns Mus musculus. Description: Compound was tested for Trypanocidal Activity in mice at 40 mg/kg; 10/10.
For assay [5], the system named is Mus musculus. Nature of the assay: Compound was tested for Trypanocidal Activity in mice at 6 mg/kg; 14/20.
The subject of assay [6] is Mus musculus. Nature of the assay: Compound was tested for Trypanocidal Activity in mice at 4 mg/kg; 11/20.
Assay [7] relates to Mus musculus. Description: Compound was tested for Trypanocidal Activity in mice at 2.5 mg/kg; 3/20.
Assay [8] relates to Mus musculus. Nature of the assay: Compound was tested for Trypanocidal Activity in mice at 100 mg/kg; 0/5.
Assay [9] has as its system Mus musculus. Description: Compound was tested for Trypanocidal Activity in mice at 1.5 mg/kg; 0/15.
Assay [10] is filed under the species Mus musculus. Description: Effective dose against Trypanosoma brucei infection in mice. The gist of the method:
(§1)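 Female Swiss-Webster mice (20–25 g) were infected ip with 5×10^4 T. brucei EATRO 110 organisms in fresh mouse blood diluted with minimum essential medium. Groups of 5 or 10 received a single ip dose in normal saline (solution or milled suspension, 20 μL/g) 6 h post-infection. Deaths within 72 h were scored as toxic. Survivors aparasitemic at 28 days (tail-blood wet films, phase contrast) counted as cures. ED50 was computed by Bliss/Litchfield–Wilcoxon, excluding toxic dosages.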

The subject of assay [11] is Mus musculus. Description: Compound was tested for Trypanocidal Activity in mice at 25 mg/kg; 8/10.
Assay [12] concerns Mus musculus. Nature of the assay: Compound was tested for Trypanocidal Activity in mice at 40 mg/kg; 0/10.
The test system of assay [13] is Mus musculus. Nature of the assay: Compound was tested for Trypanocidal Activity in mice at 60 mg/kg; 2/5.
Assay [14] deals with Mus musculus. Description: Compound was tested for Trypanocidal Activity in mice at 60 mg/kg; toxic deaths; 1/10.
The subject of assay [15] is Mus musculus. Description: Compound was tested for Trypanocidal Activity in mice at 1.5 mg/kg; 0/20.
Assay [16] has as its system Mus musculus. Nature of the assay: Tested for Trypanocidal Activity in mice at 10 mg/kg; 17/20. The procedure, abridged: as §1
Assay [17] concerns Mus musculus. Nature of the assay: Compound was tested for Trypanocidal Activity in mice at 25 mg/kg; 10/10.
Assay [18] concerns Mus musculus. Description: Compound was tested for Trypanocidal Activity in mice at 2.5 mg/kg; 5/30.
The test system of assay [19] is Mus musculus. Description: Compound was tested for Trypanocidal Activity in mice at 4 mg/kg; 10/30.
Assay [20] has as its system Mus musculus. Description: Compound was tested for Trypanocidal Activity in mice at 15 mg/kg; 10/10.
In assay [21] the test system is Mus musculus. Nature of the assay: Compound was tested for Trypanocidal Activity in mice at 6 mg/kg; 14/30.
For assay [22], the system named is Mus musculus. Description: Compound was tested for Trypanocidal Activity in mice at 40 mg/kg; 0/5.
Assay [23] deals with Mus musculus. Nature of the assay: Compound was tested for Trypanocidal Activity in mice at 25 mg/kg; 0/5.
Assay [24] deals with Mus musculus. Nature of the assay: Compound was tested for Trypanocidal Activity in mice at 15 mg/kg; 0/5.
Assay [25] concerns Mus musculus. Description: Compound was tested for Trypanocidal Activity in mice at 10 mg/kg; 22/30.
Assay [26] has as its system Mus musculus. Description: Compound was tested for Trypanocidal Activity in mice at 4 mg/kg; 24/45.
Assay [27] relates to Mus musculus. Nature of the assay: Compound was tested for Trypanocidal Activity in mice at 6 mg/kg; 32/45.
For assay [28], the system named is Mus musculus. Description: Compound was tested for Trypanocidal Activity in mice at 60 mg/kg; 7/10. The gist of the method: as §1
Assay [29] deals with Mus musculus. Description: Compound was tested for Trypanocidal Activity in mice at 100 mg/kg; 1/5.
Assay [30] relates to Mus musculus. Description: Compound was tested for Trypanocidal Activity in mice at 40 mg/kg; 9/10.
The subject of assay [31] is Mus musculus. Nature of the assay: Compound was tested for Trypanocidal Activity in mice at 1.5 mg/kg; 0/10.
Assay [32] concerns Mus musculus. Nature of the assay: Compound was tested for Trypanocidal Activity in mice at 2.5 mg/kg; 6/25.
The subject of assay [33] is Mus musculus. Nature of the assay: Compound was tested for Trypanocidal Activity in mice at 0.1 mg/kg; 1/10.
In assay [34] the test system is Mus musculus. Description: Compound was tested for Trypanocidal Activity in mice at 4 mg/kg; 10/10.
The subject of assay [35] is Mus musculus. Nature of the assay: Compound was tested for Trypanocidal Activity in mice at 40 mg/kg; 5/5.
Assay [36] has as its system Mus musculus. Description: Compound was tested for Trypanocidal Activity in mice at 150 mg/kg; 3/5.
In assay [37] the test system is Mus musculus. Description: Compound was tested for Trypanocidal Activity in mice at 0.25 mg/kg; 28/40.
For assay [38], the system named is Mus musculus. Nature of the assay: Compound was tested for Trypanocidal Activity in mice at 100 mg/kg; 5/5.
Assay [39] relates to Mus musculus. Nature of the assay: Compound was tested for Trypanocidal Activity in mice at 60 mg/kg; 5/5.
The subject of assay [40] is Mus musculus. Nature of the assay: Compound was tested for Trypanocidal Activity in mice at 0.15 mg/kg; 6/20.
Assay [41] relates to Mus musculus. Nature of the assay: Compound was tested for Trypanocidal Activity in mice at 0.4 mg/kg; 24/45.
Assay [42] deals with Mus musculus. Nature of the assay: Compound was tested for Trypanocidal Activity in mice at 1.0 mg/kg; 9/10.
For assay [43], the system named is Mus musculus. Nature of the assay: Compound was tested for Trypanocidal Activity in mice at 25 mg/kg; 3/5.
Assay [44] has as its system Mus musculus. Nature of the assay: Compound was tested for Trypanocidal Activity in mice at 2.5 mg/kg; 9/10.
For assay [45], the system named is Mus musculus. Nature of the assay: Compound was tested for Trypanocidal Activity in mice at 0.06 mg/kg; 0/10.
Assay [46] has as its system Mus musculus. Description: Compound was tested for Trypanocidal Activity in mice at 10 mg/kg; 5/5.
The subject of assay [47] is Mus musculus. Nature of the assay: Compound was tested for Trypanocidal Activity in mice at 0.6 mg/kg; 23/25.
Assay [48] has as its system Mus musculus. Nature of the assay: Compound was tested for Trypanocidal Activity in mice at 15 mg/kg; 3/5.
The subject of assay [49] is Mus musculus. Nature of the assay: Compound was tested for Trypanocidal Activity in mice at 1.5 mg/kg; 19/20.
Assay [50] relates to Mus musculus. Nature of the assay: Compound was tested for Trypanocidal Activity in mice at 6 mg/kg; 10/10.

`C/C(=N\NC(=N)N)c1cc(C)cc(/C(C)=N/NC(=N)N)c1.Cl`: the Cures/total in the assay with Mus musculus [1] is reported as 10; in the assay on Mus musculus [2], 0; in the assay with Mus musculus [3], 9; in the assay on Mus musculus [4], 10; in the assay on Mus musculus [5], 14; with Mus musculus [6], 11. For the same compound, the Cures/total in the assay with Mus musculus [7] stood at 3; in the assay with Mus musculus [8], 0; with Mus musculus [9], 0; in the assay on Mus musculus [11], 8. Further, the ED50 in the assay listed under Mus musculus [10] is 4.1 mg/kg.

Consider `C/C(=N\NC(=N)N)c1cc(I)cc(/C(C)=N/NC(=N)N)c1.Cl`, for which the figures for the Cures/total in the assay on Mus musculus [12], with Mus musculus [8] and in the assay on Mus musculus [13] were 0, 0 and 2, respectively.

Turning to `CCO.COc1cc(/C(C)=N/NC(=N)N)cc(/C(C)=N/NC(=N)N)c1.Cl`, the Cures/total in the assay with Mus musculus [14] came to 1; in the assay with Mus musculus [4] it was 10; with Mus musculus [15], 0; with Mus musculus [16], 17; with Mus musculus [17] it was 10; in the assay with Mus musculus [8], 0. The results for the Cures/total in the assay with Mus musculus [18], in the assay with Mus musculus [19] and in the assay with Mus musculus [21] were 5, 10 and 14, respectively. For the same compound, the “Mice cured (number)” value in the assay on Mus musculus [20] is on record as 10. The compound also had a 50% effective dose (ED50) in the assay listed under Mus musculus [10] of 5.4 mg/kg.

Consider `C/C(=N\NC(=N)N)c1cccc(/C(C)=N/NC(=N)N)c1N.Cl`, for which the Cures/total in the assay with Mus musculus [22], with Mus musculus [23] and in the assay with Mus musculus [24] was 0 in each case.

Take `C/C(=N\NC(=N)N)c1cccc(/C(C)=N/NC(=N)N)c1.Cl` [BIS(GUANYLHYDRAZONE) ;2M HYDROCHLORIDE]: the Cures/total in the assay on Mus musculus [25] is reported as 22; with Mus musculus [26], 24; in the assay on Mus musculus [27], 32; in the assay with Mus musculus [28], 7; in the assay on Mus musculus [29] it was 1; in the assay with Mus musculus [30] it was 9. Further, the results for the Cures/total in the assay with Mus musculus [17], with Mus musculus [31] and with Mus musculus [32] were 10, 0 and 6, respectively. In the assay on Mus musculus [20], the “Mice cured (number)” value amounted to 10. This compound also registered a 50% effective dose (ED50) in the assay listed under Mus musculus [10] of 4.2 mg/kg.

For `CC(=O)NCC(=O)O.N=C(N)c1ccc(/N=N/Nc2ccc(C(=N)N)cc2)cc1` [DIMINAZEN ACETURATE], the Cures/total worked out at 1 in the assay with Mus musculus [33]; 10 with Mus musculus [34]; 5 in the assay on Mus musculus [35]; 3 in the assay on Mus musculus [36]; 28 in the assay with Mus musculus [37]; 5 in the assay with Mus musculus [38]. Further, the Cures/total in the assay with Mus musculus [39] is reported as 5; in the assay on Mus musculus [40], 6; in the assay with Mus musculus [41] it was 24; in the assay with Mus musculus [42], 9; in the assay on Mus musculus [43] it was 3; in the assay with Mus musculus [44], 9. In addition, the Cures/total in the assay with Mus musculus [45] was 0; in the assay with Mus musculus [46] it was 5; in the assay with Mus musculus [47], 23; in the assay with Mus musculus [48] it was 3; in the assay with Mus musculus [49], 19; in the assay on Mus musculus [50], 10. Moreover, in the assay listed under Mus musculus [10], the median effective dose (ED50) is 0.24 mg/kg.
